Measurements from different studies.
Compare with care: the assays were run in different laboratories. pIC50: −log10 of the molar value.
Organism: Mycolicibacterium smegmatis
Observed: microbial growth

| Structure (SMILES) | method | strain | tested at | time | measurement | value |
| --- | --- | --- | --- | --- | --- | --- |
| Cc1nc2sccn2c1C(=O)N1CCN(CCn2cc(CSc3nc4ccccc4[nH]3)nn2)CC1 | – | – | – | 72 h | pIC50 | 4.79 |
| O=C(N/N=C/c1ccc([N+](=O)[O-])o1)c1ccc(O)cc1 | – | ATCC14468 | – | – | MIC90 | > 1000 µg/mL |
| O=C(O)CCCCCC1NC(=O)CS1 (racemic) | – | MC^2155 | – | – | MIC90 | 10 µM |
| CCCCOc1ccc(-c2c[nH]c(N)n2)cc1 | – | ATCC700084 MC^2155 | – | 48 h | MIC | > 200 µM |
| CC(C)=CCC/C(C)=C/COCCNC1C2CC3CC(C2)CC1C3 (stereo not shown) | – | – | – | 48 h | pIC50 | ~5.05 |
| Cc1nc2sc3ccccc3n2c1C(=O)N1CCN(Cc2cn(-c3cccc(Cl)c3)nn2)CC1 | – | – | – | 72 h | pIC50 | 4.28 |
| NC[C@@H]1O[C@H](O[C@H]2[C@@H](O)[C@H](O[C@@H]3[C@@H](O)[C@H](N)C[C@H](N)[C@H]3O[C@H]3O[C@H](CO)[C@@H](O)[C@H](O)[C@H]3N)O[C@@H]2CO)[C@H](N)[C@@H](O)[C@@H]1O | broth dilution | – | – | 72 h | MIC | 0.5 µg/mL |
| CCCc1ccc(-c2c[nH]c(N)n2)cc1 | – | ATCC700084 MC^2155 | – | 48 h | MIC | 200 µM |
| Cc1nc2sc3ccccc3n2c1C(=O)N1CCN(Cc2cn(-c3cccc([N+](=O)[O-])c3)nn2)CC1 | – | – | – | 72 h | pIC50 | 4.36 |
| CC(C)=CCC/C(C)=C/C(=O)O | – | – | – | 48 h | pIC50 | < 3.30 |
| CO[C@H]1/C=C/O[C@@]2(C)Oc3c(C)c(O)c4c(O)c(c(/C=N/N5CCN(C)CC5)c(O)c4c3C2=O)NC(=O)/C(C)=C\C=C\[C@H](C)[C@H](O)[C@@H](C)[C@@H](O)[C@@H](C)[C@H](OC(C)=O)[C@@H]1C | disc diffusion | – | 15 µg/disc | – | inhibition zone | 14 mm |
| COCCOc1ccc(-c2c[nH]c(N)n2)cc1 | – | ATCC700084 MC^2155 | – | 48 h | MIC | > 200 µM |
| COc1c(N2C[C@@H]3CCCN[C@@H]3C2)c(F)cc2c(=O)c(C(=O)O)cn(C3CC3)c12 | – | ATCC14468 | – | – | MIC90 | 0.12 µg/mL |
